From article PMC4377161 (Molecular cancer therapeutics, 2014)
“Also recorded” adds a separate entry of the source.

What was measured:
G-protein activity = details: cited from earlier work
cannabinoid receptor CB1 = details: cited from earlier work
[1] = test system: UACC 903 xenografted melanoma tumors; assay: Xenograft tumor growth, UACC 903; assay type: in vivo, Athymic Nude-Foxn1nu mice; details: UACC 903 xenograft, 5–7.5 mg/kg i.p. daily, versus DMSO vehicle control
Summary of the method: (§1)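 Female Athymic Nude-Foxn1nu mice, 3–4 weeks old, injected s.c. above both rib cages with 1×10^6 UACC 903 or 1205 Lu cells in 0.2 mL DMEM with 10% FBS and 1% Glutamax. At day 6, with 50–75 mm3 tumors, mice randomized (5 mice/group, 2 tumors/mouse). Dosed i.p. daily for 3–4 weeks with DMSO vehicle or […] test compound, depending on cell line. Tumor size and body weight measured every 2 days.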

HT-1080 = assay: MTS cell viability, HT-1080 fibrosarcoma; assay type: cell-based; details: read-out: IC50, Other cancer types, 24 h
Summary of the method: (§2)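 Cells kept in DMEM with 1% Glutamax and 10% FBS at 37°C, 5% CO2. Seeded at 5×10^3 cells/well in 96-well plates and grown before treatment. Treated with DMSO vehicle or 0.62 to 40 µmol/L test compound for 24, 48 or 72 h. Viability read by MTS. IC50 per cell line derived from three independent experiments by curve fitting.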

[2] = test system: UACC 903 and 1205 Lu cells; assay: Cell cycle analysis, propidium iodide FACS; assay type: cell-based, human; details: 24 hours leelamine treatment, propidium iodide stained UACC 903 and 1205 Lu cells
LNCap = assay: MTS cell viability, LNCap prostate cancer; assay type: cell-based; details: read-out: IC50, Other cancer types, 24 h
Summary of the method: as §2

A-549 = assay: MTS cell viability, A-549 lung cancer; assay type: cell-based; details: read-out: IC50, Other cancer types, 24 h
Summary of the method: as §2

normal cells = assay: MTS cell viability, normal cells; assay type: cell-based, human; details: read-out: average IC50, normal cells; average over normal cells
Summary of the method: (§3)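 Melanoma lines (WM35, SbCl2, WM115, WM278.1, SK-MEL-24, 1205 Lu, UACC 903) and normal cells (FOM103 melanocytes, FF2441 fibroblasts, foreskin keratinocytes) seeded at 5×10^3 cells/well in 96-well plates. Exposed to DMSO vehicle or 0.62–40 µmol/L test compound for 24, 48 or 72 h, then MTS read. IC50 from three independent experiments per line, averaged across each group.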

UACC 903 melanoma cells = assay: Natural product library NPL-480 primary screen, MTS; assay type: cell-based, human; details: 5 µmol/L, 24 hours, UACC 903, MTS
Summary of the method: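 UACC 903 cells plated at 5×10^3 per well in 96-well plates for 24 h. Each library compound, from 10 mM DMSO stocks, added at 5 µmol/L final for 24 h. Viability read by MTS. Screen run three times and averaged.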

[3] = test system: UACC 903 and 1205 Lu cells; assay: Apo-ONE caspase-3/7 apoptosis assay; assay type: cell-based, human; details: longer exposure
[4] = test system: 1205 Lu xenografted melanoma tumors; assay: Xenograft tumor growth, 1205 Lu; assay type: in vivo, Athymic Nude-Foxn1nu mice; details: 1205 Lu xenograft, 5–7.5 mg/kg i.p. daily, versus DMSO vehicle control
Summary of the method: as §1

HT-29 = assay: MTS cell viability, HT-29 colon cancer; assay type: cell-based; details: read-out: IC50, Other cancer types, 24 h
Summary of the method: as §2

HCT-116 = assay: MTS cell viability, HCT-116 colon cancer; assay type: cell-based; details: read-out: IC50, Other cancer types, 24 h
Summary of the method: as §2

MCF-7 = assay: MTS cell viability, MCF-7 breast cancer; assay type: cell-based; details: read-out: IC50, Other cancer types, 24 h
Summary of the method: as §2

[5] = test system: preexisting xenografted melanoma tumors; assay: Xenograft tumor growth and body weight, UACC 903 or 1205 Lu; assay type: in vivo, Athymic Nude-Foxn1nu mice
Summary of the method: as §1

STAT3 pathway = assay: Western blot of pathway signaling, STAT3; assay type: cell-based, human; details: UACC 903 and 1205 Lu
Summary of the method: (§4)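 1.5×10^6 melanoma cells plated in 100 mm dishes. After 48 h, treated with 3–6 µmol/L test compound for 3 to 24 h, then lysed in RIPA and immunoblotted with ECL detection; α-enolase as loading control. Probes: MAPK, phospho-Erk1/2 (Thr202/Tyr204) and total Erk1/2; PI3K/Akt, phospho-Akt (Ser473), total Akt, phospho-PRAS40 (Thr246), phospho-p70S6K (Thr389); STAT3, phospho-Stat3 (Tyr705), total Stat3.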

MDA-MB-231 = assay: MTS cell viability, MDA-MB-231 breast cancer; assay type: cell-based; details: read-out: IC50, Other cancer types, 24 h
Summary of the method: as §2

PI3K/Akt pathway = assay: Western blot of pathway signaling, PI3K/Akt; assay type: cell-based, human; details: 3 to 6 µmol/L for 3 to 24 hours, UACC 903 and 1205 Lu
Summary of the method: as §4

PC-3 = assay: MTS cell viability, PC-3 prostate cancer; assay type: cell-based; details: read-out: IC50, Other cancer types, 24 h
Summary of the method: as §2

MiA PaCa-2 = assay: MTS cell viability, MiA PaCa-2 pancreas cancer; assay type: cell-based; details: read-out: IC50, Other cancer types, 24 h
Summary of the method: as §2

Toxicity assessment = assay type: in vivo; details: Swiss Webster mice; for blood markers of major organ function (ALP, ALT, AST, CK, CREA, GLU): 10 mg/kg i.p. daily
Summary of the method: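 Swiss Webster mice (n=5) given 5 or 10 mg/kg test compound i.p. daily for 22 days and weighed daily. At termination, blood taken by cardiac puncture into lithium heparin serum separator tubes for ALP, ALT, AST, CK, creatinine and glucose. On day 22 liver, spleen, kidney, intestine, lung and heart were formalin-fixed, paraffin-embedded, H&E stained and examined microscopically.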

SW-480 = assay: MTS cell viability, SW-480 colon cancer; assay type: cell-based; details: read-out: IC50, Other cancer types, 24 h
Summary of the method: as §2

pAkt (Ser473) = assay: Western blot of size and time matched tumor lysates, pAkt; assay type: in vivo, nude mice; details: days 11, 13 and 15, 7.5 mg/kg i.p. daily from day 6, versus DMSO
Summary of the method: (§5)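 Same size- and time-matched UACC 903 s.c. tumors in nude mice: 7.5 mg/kg test compound or DMSO vehicle given i.p. daily from day 6. Lysates from tumors harvested at days 11, 13 and 15 immunoblotted for pAkt (Ser473) or pStat3 (Tyr705), compared with vehicle-treated tumors.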

melanoma cells = assay: MTS cell viability, melanoma cell lines; assay type: cell-based, human
Summary of the method: as §3

pStat3 (Tyr705) = assay: Western blot of size and time matched tumor lysates, pStat3; assay type: in vivo, nude mice; details: days 11, 13 and 15, 7.5 mg/kg i.p. daily from day 6, versus DMSO
Summary of the method: as §5

UACC 903 tumors = assay: Size and time matched tumors, Ki-67 immunohistochemistry; assay type: in vivo, nude mice; details: day 11, UACC 903 tumors, 7.5 mg/kg i.p. daily from day 6
Summary of the method: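 Nude mice injected s.c. with 2.5×10^6 UACC 903 cells. From day 6, dosed i.p. daily to day 15 with DMSO vehicle or 7.5 mg/kg test compound. Size- and time-matched tumors harvested at days 11, 13 and 15 and immunostained with mouse anti-human Ki-67. Positive cells scored as % of total cells, ≥6 tumors, 4–6 fields each.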

MAPK pathway = assay: Western blot of pathway signaling, MAPK; assay type: cell-based, human; details: 3 to 6 µmol/L for 3 to 24 hours, UACC 903 and 1205 Lu
Summary of the method: as §4

[6] = test system: mutant V600EB-Raf melanoma; details: cited from earlier work

CC(C)c1ccc2c(c1)CC[C@H]1[C@](C)(CN)CCC[C@]21C [leelamine, Dehydroabietylamine]
stimulation of G-protein activity (G-protein activity): not stimulating | binding to the cannabinoid receptor CB1 (cannabinoid receptor CB1): weakly binding | reduction of tumor volume [1]: 61% | IC50 (HT-1080): 4.01 ± 0.27 µM | cell cycle distribution [2]: increase in the sub-G0/G1 and G0/G1 cell populations, with a corresponding decrease in the S-phase population | IC50 (LNCap): 10.9 ± 0.23 µM | IC50 (A-549): 8.81 ± 0.82 µM | IC50 (normal cells): 9.3 µM | decrease in cell viability (UACC 903 melanoma cells): approximately 95% | increase in apoptosis [3]: 600% | reduction of tumor volume [4]: 57% | IC50 (HT-29): 5.95 ± 1.23 µM | IC50 (HCT-116): 4.8 ± 0.5 µM | IC50 (MCF-7): 7.12 ± 1.3 µM | inhibition of growth of preexisting xenografted melanoma tumors, average ([5]; average of UACC 903 and 1205 Lu xenografts, i.p. daily for 3 to 4 weeks): 60% | animal body weight ([5]; xenograft-bearing nude mice, leelamine i.p. daily versus DMSO control): no significant differences | signaling through STAT3 pathway (STAT3 pathway; 3 to 6 µmol/L for 3 to 24 hours): Decreased signaling | time from which inhibition of STAT3 pathway occurred (STAT3 pathway; 3 to 6 µmol/L): ≥ 12 h | IC50 (MDA-MB-231): 5.82 ± 0.87 µM | signaling through PI3K pathway (PI3K/Akt pathway): Decreased signaling | IC50 (PC-3): 5.41 ± 2.6 µM | IC50 (MiA PaCa-2): 4.69 ± 0.37 µM | blood markers of major organ function (ALP, ALT, AST, CK, CREA, GLU) (Toxicity assessment; after 22 days, 10 mg/kg): No significant differences; also recorded: negligible toxicity | blood markers of major organ function (ALP, ALT, AST, CK, CREA, GLU) (Toxicity assessment; after 22 days, listed as Leelamine, 10 mg/kg): without affecting | histological examination of H&E stained vital organ sections (cellular morphology or overall structure) (Toxicity assessment; 10 mg/kg, after 22 days, liver, spleen, kidney, intestine, lung, heart, 10 mg/kg): no change; also recorded: no differences | body weights (Toxicity assessment; 5 or 10 mg/kg i.p. daily, 22 days): No significant difference | IC50 (SW-480): 1.55 ± 0.33 µM | active pAkt (Ser473) in tumor lysates (pAkt (Ser473)): decreased; also recorded: inhibition | fold more effective at inhibiting cultured melanoma cell survival than normal cells (melanoma cells; melanoma cells versus normal cells, average): 4.5 fold | IC50 (melanoma cells; read-out: average IC50, cultured melanoma cells, average over melanoma cells): 2 µM | pStat3 (Tyr705) in tumor lysates (pStat3 (Tyr705)): decreased; also recorded: inhibition | reduction in proliferating cells (Ki-67) (UACC 903 tumors): 50% | signaling through MAPK pathway (MAPK pathway): Decreased signaling

CCCS(=O)(=O)Nc1ccc(F)c(C(=O)c2c[nH]c3ncc(-c4ccc(Cl)cc4)cc23)c1F [Zelboraf]
progression-free survival [6]: 6.2 months | partial or complete anti-tumor response rate ([6]; patients having mutant V600EB-Raf, first 2-month treatment cycle): approximately 80%
